Assay [1] addresses recombinant human PD-L1 protein (Homo sapiens, UniProt Q9NZQ7). The experiment in a line: SPR binding affinity. The following applies: read-out: Kd (dissociation rate constant). The method in brief: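 SPR on a CM5 chip at 25 °C. Recombinant human PD-L1 immobilised; surface blocked at pH 8.5. Peptide in HEPES-buffered saline (pH 7.2–7.4, 0.005% P20) at seven concentrations, 1.5625–100 nM, injected at 10 μL/min: 120 s association, 360 s dissociation. Regenerated with glycine pH 2.0 for 15 s. Blank-subtracted sensorgrams fitted to give the dissociation rate constant.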
On the technique in general: SPR reads the build-up and loss of mass on a sensor chip optically.

Assay [2] addresses recombinant murine PD-L1 protein (Mus musculus, UniProt Q9EP73). The assay is described as follows: SPR binding affinity. The following applies: read-out: Kd (dissociation rate constant).
In another assay the test system is U87MG cells. The assay is described as follows: Blocking of tracer cell binding by PD-L1 antibodies. The format is cell-based, human. As to conditions: U87MG cells pre-incubated with 50 nM antibody, 4 °C, 30 min, then tracer 30 min. The method in brief:
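U87MG cells (1 × 10^6 per sample, n = 3) pre-incubated with PBS or 50 nM PD-L1 monoclonal antibody, 4 °C, 30 min, then given 0.1 μCi Al[18F]F-NOTA-PCP1 at 4 °C for 30 min. Washed three times with PBS–0.1% Tween-20. Bound radioactivity gamma-counted and expressed as %ID. Compared with PBS-treated cells by unpaired two-tailed t test.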

Another assay deals with U87MG tumors. The experiment in a line: Micro-PET/CT target engagement of PD-L1 antibodies. The format is in vivo, BALB/c nude mice. The following applies: U87MG model. The essentials: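 Female BALB/c nude mice (6–8 weeks, 18.0–23.0 g) carried subcutaneous right-flank U87MG xenografts (6 × 10^6 cells) grown to 100–300 mm3. Atezolizumab given at 0.05–20 mg/kg (n = 3). Imaged 24 or 120 h later: 6.0 ± 0.91 MBq tracer via tail vein, micro-PET/CT at 2 h post-injection under 1.5–2% isoflurane. 3D-OSEM/OP-MAP reconstruction with attenuation correction; manual tumour ROIs; uptake as %ID/cc.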

recombinant human PD-L1 protein, sequence (Q9NZQ7 19-290): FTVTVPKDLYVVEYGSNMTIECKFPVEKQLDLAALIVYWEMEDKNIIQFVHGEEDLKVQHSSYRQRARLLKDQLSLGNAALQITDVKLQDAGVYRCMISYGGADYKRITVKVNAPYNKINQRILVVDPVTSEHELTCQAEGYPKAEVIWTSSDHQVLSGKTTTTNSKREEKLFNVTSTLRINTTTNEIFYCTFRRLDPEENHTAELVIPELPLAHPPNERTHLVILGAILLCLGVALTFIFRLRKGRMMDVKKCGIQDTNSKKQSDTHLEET
recombinant murine PD-L1 protein, sequence (Q9EP73 19-290): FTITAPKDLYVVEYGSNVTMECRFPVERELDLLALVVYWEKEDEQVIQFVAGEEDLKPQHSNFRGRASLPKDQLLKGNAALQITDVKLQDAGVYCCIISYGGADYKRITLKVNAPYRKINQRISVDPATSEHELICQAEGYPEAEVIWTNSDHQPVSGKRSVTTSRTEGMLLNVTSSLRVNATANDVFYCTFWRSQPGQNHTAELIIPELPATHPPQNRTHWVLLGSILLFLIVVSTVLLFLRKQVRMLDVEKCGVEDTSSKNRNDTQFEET

`CCCC[C@H]1C(=O)N(C)[C@@H](CCCC)C(=O)N[C@@H](CCCNC(=O)CCOCCOCCOCCNC(=O)CN2CCN(CC(=O)O)CCN(CC(=O)O)CC2)C(=O)N[C@H](C(=O)NCC(N)=O)CSCC(=O)N[C@@H](Cc2ccc(O)cc2)C(=O)N(C)[C@@H](C)C(=O)N[C@@H](CC(N)=O)C(=O)N2CCC[C@H]2C(=O)N[C@@H](Cc2c[nH]cn2)C(=O)N[C@@H](CC(C)C)C(=O)N2C[C@H](O)C[C@H]2C(=O)N[C@@H](Cc2c[nH]c3ccccc23)C(=O)N[C@@H](CO)C(=O)N[C@@H](Cc2cn(C)c3ccccc23)C(=O)N1C` [NOTA-PCP1]: the results for the koff in assay [1] and in assay [2] were 0.000593 s⁻¹ and 0.52 s⁻¹, respectively.

Take AtzMab: anti-PD-L1 monoclonal antibody: the “Al[^18F]F-NOTA-PCP1 cell uptake after antibody treatment” value (shortened to “Al[^18F]F-NOTA-PCP1 cell uptake”) in the assay with U87MG cells turned out to be 1.26 ± 0.05 %ID. Besides, the “tumor Al[^18F]F-NOTA-PCP1 uptake on PET/CT after antibody” value in the assay on U87MG tumors (AtzMab 0.05 mg/kg, at 120h, n = 3 (Figure 6B)) is 11.64 ± 1.13 %ID/cc; in the assay on U87MG tumors (AtzMab 0.5 mg/kg, at 120h, n = 3 (Figure 6B)), 6.17 ± 0.35 %ID/cc; in the assay on U87MG tumors (AtzMab 5 mg/kg, 24 h, n = 3 (Figure 7B)), 2.16 ± 0.20 %ID/cc; in the assay with U87MG tumors (AtzMab 5 mg/kg, 120 h, n = 3 (Figure 7B)), 6.91 ± 0.18 %ID/cc; with U87MG tumors (AtzMab 20 mg/kg, 24 h, n = 3 (Figure 7B)), 2.19 ± 0.13 %ID/cc; in the assay on U87MG tumors (AtzMab 20 mg/kg, 120 h, n = 3 (Figure 7B)), 2.29 ± 0.04 %ID/cc. Moreover, the “tumor Al[^18F]F-NOTA-PCP1 uptake on PET/CT after antibody” value with U87MG tumors (AtzMab 20 mg/kg, at 120h, n = 3 (Figure 6B)) was 2.02 ± 0.14 %ID/cc.

As for AveMab: anti-PD-L1 monoclonal antibody, the “Al[^18F]F-NOTA-PCP1 cell uptake” value in the assay with U87MG cells is on record as 1.40 ± 0.05 %ID.

For the molecule DurMab: anti-PD-L1 monoclonal antibody, the “Al[^18F]F-NOTA-PCP1 cell uptake” value in the assay with U87MG cells turned out to be 1.34 ± 0.09 %ID.

(Values after paper PMC10915797 (Molecular Pharmaceutics, 2024).)
